IDH1 mut inh – inhibitors of IDH1 R132H reductase, primary screen, biochemical, plate reader, single point. inhibition, % at 10 µM. diaphorase/resazurin fluorescence, 60 min. actives 0.18% (n = 70,000). AID 624101, 2012. Isocitrate dehydrogenase [NADP] cytoplasmic (Homo sapiens), O75874; in the data active = inhibition above about 34%;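 note: 0% = DMSO and 100% = no enzyme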
Target sequence (O75874 whole entry R132H): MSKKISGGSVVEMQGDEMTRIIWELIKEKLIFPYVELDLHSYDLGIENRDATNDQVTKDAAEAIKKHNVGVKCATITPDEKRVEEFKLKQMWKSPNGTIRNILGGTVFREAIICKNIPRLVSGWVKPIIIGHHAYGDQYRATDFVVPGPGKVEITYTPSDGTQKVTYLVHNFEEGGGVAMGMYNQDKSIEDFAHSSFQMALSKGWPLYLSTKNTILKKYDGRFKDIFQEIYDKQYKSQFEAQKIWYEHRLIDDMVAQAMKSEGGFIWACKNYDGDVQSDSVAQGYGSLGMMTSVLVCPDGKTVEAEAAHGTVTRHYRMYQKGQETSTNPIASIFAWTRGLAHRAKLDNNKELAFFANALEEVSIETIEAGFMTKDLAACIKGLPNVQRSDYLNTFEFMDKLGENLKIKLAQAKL
KDM4C inh – inhibitors of GASC-1 (KDM4C) histone demethylase, primary screen, biochemical, single concentration HTS; GST-KDM4C 2-372, H3K9me3 peptide, LANCE TR-FRET; AID 720574, 2013; actives 0.15% (n = 96,000); Lysine-specific demethylase 4C (Homo sapiens), Q9H3R0; inhibition, % at 12.5 µM;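 active = mean replicate inhibition above about 25%, with at least 55% of replicates also reaching it, limit read from the data, passing the limit was not always enough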
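System: N-terminal GST-fused human GASC-1 (KDM4C) fragment, residues 2-372; amount: enzyme final amount 10 nM; incubation: reaction 30 min RT, detection step 1 h RT; medium: HEPES buffer, pH 7.5, plus ascorbate; technique: LANCE TR-FRET, Eu antibody, ULight-streptavidin, EDTA, ex 340 nm, em 618/671 nm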
Pf Dd2 inh – P. falciparum Dd2 growth inhibitors, primary screen, SYBR Green fluorescence, single dose replicates | actives 2.3% (n = 94,000) | AID 1159554, 2015 | activity change, % at 10 µM | 72 h; hits give low values; in the data active = activity change below about -80%
Active calls of the source: *; · = no result shown. Only a selection was taken, and hits are over-represented in it overall.

SMILES	IDH1 mut inh	KDM4C inh	Pf Dd2 inh
COCC#Cc1ccc2c(c1)O[C@@H](CN(C)S(=O)(=O)c1ccc(C)cc1)[C@H](C)CN([C@@H](C)CO)S2(=O)=O	-0.1	1.2	-65.8
CCC(=O)N(C)C[C@@H]1Oc2cc(C#Cc3ccccc3)ccc2S(=O)(=O)N([C@@H](C)CO)C[C@@H]1C	11.2	33.9*	-68.1
C[C@H]1CN([C@@H](C)CO)C(=O)c2cccc(NC(=O)Nc3ccc4c(c3)OCO4)c2O[C@@H]1CN(C)C(=O)Nc1ccc2c(c1)OCO2	1.0	0.2	19.3
C[C@H](CO)N1C[C@H](C)[C@H](CN(C)C(=O)Nc2ccc(-c3ccccc3)cc2)OCc2ccccc2-c2c(n(C)c3ccccc23)C1=O	·	-1.4	-89.2*
C/C=C/c1ccc2c(c1)O[C@@H](CN(C)C(=O)c1ccncc1)[C@@H](C)CN([C@@H](C)CO)S2(=O)=O	0.5	0.7	-17.0
C[C@H](CO)N1C[C@H](C)[C@@H](CN(C)C(=O)Nc2ccc3c(c2)OCO3)Oc2c(NC(=O)c3nc4ccccc4s3)cccc2C1=O	-0.1	1.1	-45.3
COc1cccc(C#Cc2cnc3c(c2)C(=O)N([C@H](C)CO)C[C@H](C)[C@H](CN(C)C(=O)C2CC2)O3)c1	·	1.6	-2.4
C[C@@H]1CN([C@H](C)CO)C(=O)c2cc(-c3ccc(C#N)cc3)cnc2O[C@H]1CN(C)Cc1ccccn1	0.1	-2.7	17.8
COc1ccccc1S(=O)(=O)N[C@H]1CC[C@@H](CC(=O)NCc2cccc(F)c2)O[C@@H]1CO	-0.4	0.6	0.6
COc1ccc2c3c(n(C)c2c1)[C@@H](CO)NCC31CCN(CC2CCCCC2)CC1	·	·	-82.4*
C[C@H]1CN([C@@H](C)CO)C(=O)c2c(c3ccccc3n2C)-c2ccccc2CO[C@H]1CN(C)C(=O)Nc1ccc(-c2ccccc2)cc1	·	-5.9	-88.7*
O=C(c1ccccc1F)N1CC(=O)N2[C@H](C1)[C@@H](c1ccc(-c3ccc(F)cc3)cc1)[C@@H]2CO	·	-1.7	-89.1*
C[C@@H]1CN([C@@H](C)CO)C(=O)c2cc(NC(=O)Nc3ccc(F)cc3)ccc2O[C@@H](C)CCCCO[C@@H]1CN(C)C(=O)Nc1ccc2c(c1)OCO2	-1.6	1.4	-89.3*
C[C@@H]1CCCCO[C@@H](CN(C)C(=O)Nc2ccccc2)[C@@H](C)CN([C@H](C)CO)C(=O)c2cc(NC(=O)Nc3ccc(C(F)(F)F)cc3)ccc2O1	-1.3	0.5	28.9
COCC(=O)N(C)C[C@H]1Oc2cc(-c3ccc(F)cc3)ccc2S(=O)(=O)N([C@@H](C)CO)C[C@H]1C	0.0	1.7	34.9
C[C@@H]1CN([C@H](C)CO)C(=O)c2cc(NC(=O)Nc3cccc4ccccc34)ccc2O[C@@H](C)CCCCO[C@H]1CN(C)C(=O)Nc1ccc(C(F)(F)F)cc1	·	-1.0	-59.0
COc1ccc(NC(=O)N2CCC3(CC2)CN(C(=O)C2CCC2)[C@H](CO)c2c3c3ccc(OC)cc3n2C)cc1	·	0.1	-89.6*
CCCN1C[C@@H](C)[C@@H](OC)CN(C)C(=O)c2ccc(NC(=O)CC)cc2OC[C@H]1C	-0.2	0.5	·
COc1ccc(NC(=O)N(C)C[C@H]2OCCCC[C@H](C)Oc3ccc(NC(=O)c4ccccc4)cc3C(=O)N([C@H](C)CO)C[C@H]2C)cc1	1.0	-2.2	-95.1*
COc1ccc(S(=O)(=O)N2CCC3(CC2)CN(C(=O)CN(C)C)[C@@H](CO)c2c3c3ccc(OC)cc3n2C)cc1	·	0.4	-88.3*
O=C(C1CCCC1)N1CC(=O)N2[C@H](CO)[C@@H](c3ccc(-c4cccnc4)cc3)[C@@H]2C1	·	0.3	6.0
CN(CC(=O)Nc1ncn[nH]1)S(=O)(=O)c1ccc2ccccc2c1	0.1	·	·
C[C@H]1CN([C@@H](C)CO)C(=O)c2c(c3ccccc3n2C)-c2ccccc2CO[C@H]1CN(C)Cc1ccc(F)cc1	·	0.8	-48.7
Cc1noc(C)c1NC(=O)N(C)C[C@@H]1Oc2ncc(C#CC3CCCC3)cc2C(=O)N([C@H](C)CO)C[C@H]1C	·	-1.6	-0.5
CO[C@@H]1CN(C)C(=O)c2cc(NC(=O)C3CC3)ccc2OC[C@@H](C)N(Cc2cncnc2)C[C@@H]1C	0.3	-1.2	28.3
COc1ccc(CN(C)C[C@@H]2OCCCC[C@@H](C)Oc3ccc(NC(=O)Nc4ccccc4)cc3C(=O)N([C@@H](C)CO)C[C@@H]2C)cc1	4.8	-0.7	-31.2
COc1ccc(NC(=O)Nc2ccc3c(c2)C(=O)N([C@@H](C)CO)C[C@@H](C)[C@H](CN(C)S(=O)(=O)c2c(C)noc2C)OCCCC[C@@H](C)O3)cc1	·	-1.0	-16.8

Compound activity as filed in PubChem.
